Data set [1] can be described thus: Selectivity index, ratio of CC50 for african green monkey Vero cells to IC50 for promastigotes form of Leishmania braziliensis MHOM/BR/75/M2904. It counts as functional.
A short description of data set [2]: Cytotoxicity against african green monkey Vero cells after 72 hrs. Particulars: chlorocebus sabaeus. It counts as cell-based.
The test system of data set [3] is Leishmania braziliensis. In words: Antileishmanial activity against promastigotes form of Leishmania braziliensis MHOM/BR/75/M2904 after 72 hrs. It counts as functional. The settings on record: MHOM/BR/75/M2904, 72 h. Put shortly: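 5.0 × 10^6 promastigotes/mL were exposed to 500, 100, 50, 25, 10, 5 and 1 (DMSO ≤1% final) at 28 °C for 72 h, and living parasites were counted in a Neubauer chamber. IC50 came from linear regression, mean ± standard error of three independent experiments.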

Data set [4] has as its target T1, Nitric oxide synthase, inducible (Mus musculus) (UniProt P29477).
T1 sequence (whole entry): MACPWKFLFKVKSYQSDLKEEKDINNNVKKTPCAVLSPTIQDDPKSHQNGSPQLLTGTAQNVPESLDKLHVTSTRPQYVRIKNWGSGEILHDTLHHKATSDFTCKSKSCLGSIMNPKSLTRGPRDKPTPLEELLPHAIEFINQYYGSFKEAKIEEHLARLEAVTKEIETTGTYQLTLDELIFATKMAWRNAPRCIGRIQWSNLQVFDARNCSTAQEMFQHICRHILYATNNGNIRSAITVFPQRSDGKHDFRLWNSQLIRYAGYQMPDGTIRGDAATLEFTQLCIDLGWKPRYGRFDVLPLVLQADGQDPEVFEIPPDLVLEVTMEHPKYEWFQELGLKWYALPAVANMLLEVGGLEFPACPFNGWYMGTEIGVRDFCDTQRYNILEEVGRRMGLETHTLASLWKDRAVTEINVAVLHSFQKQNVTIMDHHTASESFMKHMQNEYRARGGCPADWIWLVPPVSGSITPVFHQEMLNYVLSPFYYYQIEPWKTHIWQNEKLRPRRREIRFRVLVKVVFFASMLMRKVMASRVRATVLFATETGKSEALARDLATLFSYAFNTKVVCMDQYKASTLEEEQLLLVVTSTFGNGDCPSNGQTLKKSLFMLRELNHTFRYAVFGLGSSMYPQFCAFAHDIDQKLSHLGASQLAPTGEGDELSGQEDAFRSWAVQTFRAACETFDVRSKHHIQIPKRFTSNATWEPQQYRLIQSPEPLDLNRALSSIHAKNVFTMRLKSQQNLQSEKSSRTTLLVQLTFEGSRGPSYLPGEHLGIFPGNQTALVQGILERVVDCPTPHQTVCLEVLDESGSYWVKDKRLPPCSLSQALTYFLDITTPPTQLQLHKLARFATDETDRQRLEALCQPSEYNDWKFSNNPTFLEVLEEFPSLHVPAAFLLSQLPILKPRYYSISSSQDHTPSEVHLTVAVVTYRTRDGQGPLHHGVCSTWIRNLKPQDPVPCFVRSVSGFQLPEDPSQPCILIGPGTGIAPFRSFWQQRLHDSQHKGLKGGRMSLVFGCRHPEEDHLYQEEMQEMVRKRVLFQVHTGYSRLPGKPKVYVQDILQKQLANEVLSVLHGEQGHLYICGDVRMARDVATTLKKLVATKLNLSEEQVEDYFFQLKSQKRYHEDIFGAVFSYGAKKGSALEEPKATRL
Kind of data set: Inhibition of iNOS-mediated LPS-induced nitric oxide production in mouse RAW264.7 cells. It counts as cell-based.

Another data set deals with Vero. Kind of data set: Cytotoxicity against african green monkey Vero cells at 50 uM after 72 hrs. Type of data set: cell-based. The settings on record: chlorocebus sabaeus.
Data set [5] concerns Leishmania braziliensis. In words: Antileishmanial activity against promastigotes form of Leishmania braziliensis MHOM/BR/75/M2904 at 50 uM after 72 hrs. It counts as functional.

Active and inactive are the calls of the source. The rule behind the calls is not given here.

One may read the CC50 as the concentration at which the toxic effect on the cells reaches its halfway point. For orientation: IC50 means the concentration at which inhibition is half-maximal. With `COc1cc(OC)c(C(=O)/C=C/c2cccc(Cl)c2)cc1OC`, the “Ratio CC50/IC50” value in data set [1] came to 24.8. The same compound yielded a CC50 at 72 h in data set [2] of 382 µM. In the data set on Leishmania braziliensis [3], this compound registered an IC50 of 15.4 µM.
For `COc1cc(O)c(C(=O)/C=C/c2cccc(Cl)c2)c(OC)c1`, in that order: 1.8, 341 µM and 194 µM.
With `COc1cc(OC)c(C(=O)/C=C/c2ccccc2Cl)c(OC)c1`, the inhibition entry in data set [4] was “Active”.
For the compound `COc1cc(OC)c(C(=O)/C=C/c2ccc3c(c2)OCO3)c(OC)c1`, in the data set with Vero, the Activity entry is “Non-toxic”. For the same compound, the inhibition entry in the data set with Leishmania braziliensis [5] is “inactive”.
On to `COc1cccc(/C=C/C(=O)c2cc(OC)c(OC)cc2OC)c1`, for which, in data set [1], the “Ratio CC50/IC50” value was found to be 21.1. In data set [2], it took 295 µM to reach half-maximal cytotoxicity (CC50 at 72 h). In the data set with Leishmania braziliensis [3], this compound showed an IC50 of 14 µM.
In the data set with Leishmania braziliensis [3], `N=C(N)c1ccc(OCCCCCOc2ccc(C(=N)N)cc2)cc1` [PENTAMIDINE] came in with an IC50 of 6 µM.
For the compound `COc1cc(OC)c(C(=O)/C=C/c2ccccc2Cl)cc1OC`, the Activity entry in the data set on Vero was “Non-toxic”. Besides, the inhibition result in the data set with Leishmania braziliensis [5] is “inactive”.
For `COc1cc(OC)c(C(=O)/C=C/c2ccc(Cl)cc2)cc1OC`, in data set [1], the “Ratio CC50/IC50” value is listed as 9.4. For the same compound, in data set [2], the midpoint of cytotoxicity, the CC50 at 72 h, lay at 279 µM. This compound had an IC50 in the data set on Leishmania braziliensis [3] of 29.7 µM.
For `COc1cc(OC)c(C(=O)/C=C/c2ccccc2)cc1OC`, in that order: 30.6, 392 µM and 12.8 µM.
As to `COc1cc(OC)c(C(=O)/C=C/c2ccc(Cl)c(Cl)c2)cc1OC`, in data set [1], the “Ratio CC50/IC50” value was found to be 6.1. The same compound displayed a CC50 at 72 h in data set [2] of 906 µM. Besides, in the data set with Leishmania braziliensis [3], it took 148 µM to reach half-maximal inhibition (IC50).

These data come from ChEMBL document CHEMBL1811913, “Trimethoxy-chalcone derivatives inhibit growth of Leishmania braziliensis: synthesis, biological evaluation, molecular modeling and structure-activity relationship (SAR)” (Bioorg Med Chem, 2011).
